# DNMT1 block: inhibitors of human DNMT1; 360,000 tested, 0.83% active; AID 588458; inhibition (reported as % activation of signal), % at 10 µM; DNMT1 molecular beacon, Hinp1I cleavage, fluorescence; in the data active = inhibition above about 50%
# SUMO1-SIM PPI: alters human SUMO1 binding to SIM partners; 360,000 tested, 0.33% active; inhibition, % at 20 µM; SUMO1 binding to a labelled peptide, TR-FRET, 1 h; in the data active = inhibition above about 37%
# Target sequence (P63165 whole entry, looked up): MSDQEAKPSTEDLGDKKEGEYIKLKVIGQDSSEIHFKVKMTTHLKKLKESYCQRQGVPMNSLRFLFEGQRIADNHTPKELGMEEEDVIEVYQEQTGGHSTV
# Scp1 inh: blocks human Scp-1 phosphatase activity. Q9GZU7. Recombinant Scp1, phosphopeptide, malachite green phosphate absorbance. inhibition, % at 20 µM. 340,000 tested, 0.88% active;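 active = inhibition above about 50% at 20 µM, limit read from the data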;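 also: plate controls were DMSO wells with enzyme for no effect and wells lacking enzyme for full effect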
# Target sequence (Q9GZU7 76-261 limits assumed): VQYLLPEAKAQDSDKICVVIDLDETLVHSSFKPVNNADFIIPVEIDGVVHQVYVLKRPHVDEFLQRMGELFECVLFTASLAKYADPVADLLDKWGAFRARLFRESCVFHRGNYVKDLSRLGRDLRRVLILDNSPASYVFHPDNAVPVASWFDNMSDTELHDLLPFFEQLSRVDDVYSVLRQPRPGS
#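 Test system – truncated SCP-1 phosphatase (76-261aa) · Reagent – Phosphorylated 17-residue peptide substrate · Incubation – 45 min room-temperature reaction, 5 min colour, 30 min stabiliser · Detection – colorimetric phosphate reagent with accelerator and stabiliser, absorbance at 630 nm · Measure – % inhibition at 20 µM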
# STEP block: inhibitors of human striatal-enriched phosphatase STEP; P54829; recombinant STEP, OMFP fluorogenic substrate, fluorescence; inhibition, % at 20 µM; 360,000 tested, 0.25% active; AID 588621;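 active = inhibition at 20 µM, scaled per plate between control wells, above about 37%, limit read from the data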;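 also: 0% = DMSO with enzyme and substrate and 100% = substrate only without enzyme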
#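 Test system: STEP tyrosine phosphatase / Reagent: OMFP at 25 µM / Doses: 20 µM, 1% DMSO / Read-out: percent inhibition scaled to no-enzyme and uninhibited-enzyme controls, plate-pattern corrected / Detection: FITC-channel fluorescence of OMFP product / Medium: Bis-Tris buffer pH 6.0, 2.5 mM DTT, 0.005% Tween 20 / Schedule: 20 min at room temperature, dark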
# LMPTP inh: LMPTP (human) inhibition. P24666. 360,000 tested, 0.22% active. inhibition, % at 20 µM. recombinant LMPTP-A, OMFP fluorogenic substrate, fluorescence intensity;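 active = compounds that cut the enzyme signal by at least half of the control window in the single-dose screen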;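 also: plate controls were DMSO wells with enzyme plus substrate for no effect and substrate without enzyme for full effect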
# Target sequence (P24666 whole entry, looked up): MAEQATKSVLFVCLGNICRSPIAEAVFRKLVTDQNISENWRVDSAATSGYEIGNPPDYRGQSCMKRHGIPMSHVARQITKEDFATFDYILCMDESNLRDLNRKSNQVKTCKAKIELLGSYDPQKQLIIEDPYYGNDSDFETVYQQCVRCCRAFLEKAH
#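 test system = LMPTP-A | amount = 0.625 nM LMPTP-A final | reagent = fluorogenic phosphatase substrate OMFP at 400 µM final | incubation = 50 min at room temperature | benchmarks = no-enzyme low control, uninhibited high control | medium = Bis-Tris pH 6.0, DTT, detergent | signal = fluorescence intensity of OMFP turnover product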
# Scp1 confirm: confirmation of human Scp-1 phosphatase inhibitors. 2,500 tested, 61% active. inhibition, % at 20 µM. recombinant SCP-1 catalytic domain, phosphate release, malachite green absorbance. AID 540281. shares compounds with Scp1 inh;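 also: plate controls were DMSO with enzyme for no effect and buffer wells lacking enzyme for full effect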
# Scp-1 MG ctr: counter-screen for Scp-1 inhibitors: colorimetric interference. 2,500 tested, under 10 active. apparent inhibition (interference), % at 20 µM. Colorimetric interference counterscreen, malachite green absorbance 630 nm. shares compounds with Scp1 inh;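 also: compounds added after enzyme reaction finished so only phosphate colour detection is probed; plate controls were DMSO wells with completed Scp-1 reaction for no effect and substrate wells lacking enzyme for full effect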
# Scp-1 Tm shift: binds human Scp-1, shifting its melting temperature | shares compounds with Scp1 inh | Recombinant SCP1, Sypro Orange thermal shift Tm | thermal shift relative to vanadate control, % at 40 µM | 1,500 tested, 25% active | AID 540329;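 active = substances whose mean melting-temperature shift, as a percentage of the reference inhibitor's shift, reaches about 5.3%, limit read from the data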;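 also: 0% = Tm of DMSO wells and 100% = Tm with sodium orthovanadate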
# DNMT1 confirm: DNMT1 inhibition confirmation, single concentration | shares compounds with DNMT1 block | DNMT1 molecular beacon HinP1I cleavage, fluorescence | inhibition, % at 10 µM | 2,300 tested, 8% active | AID 602385;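 active = average inhibition of at least 30% in the single-concentration confirmation test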
# Beacon interf: shows spectral interference in the DNMT1 beacon assay; shares compounds with DNMT1 block; DNMT1 molecular beacon spectral interference counterscreen, fluorescence 485/520; activation (fluorescence interference), % at 10 µM; 2,300 tested, 1% active; AID 602387;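 active = activation of at least 30% at 10 µM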;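 also: DNMT1 catalytic domain with a HinP1I cleavage step and a FAM/dabcyl DNA beacon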
# STEP conf: STEP (human) phosphatase inhibition, single concentration confirmation; shares compounds with STEP block; recombinant STEP, OMFP fluorogenic substrate, fluorescence; inhibition, % at 20 µM; 520 tested, 32% active; AID 623866; call rule not given here;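 also: 0% = enzyme with substrate plus DMSO and 100% = substrate without enzyme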
# * hit, by the source's call; nt = not tested or not shown. Most compounds without a hit are left out; they make up all but 1.7% or so of the library.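 The calls were made as follows, unless noted: active = inhibition of at least 30% at 20 µM; inactive = the rest.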
SMILES,DNMT1 block,SUMO1-SIM PPI,Scp1 inh,STEP block,LMPTP inh,Scp1 confirm,Scp-1 MG ctr,Scp-1 Tm shift,STEP conf,others
O=C(c1ccco1)N1CCN(C(=O)c2ccc(-c3ccc([N+](=O)[O-])cc3)o2)CC1,63*,74*,90*,11,46,8,-19,nt,nt,DNMT1 confirm=4;Beacon interf=3
OC(c1ccccc1)c1nc(-c2csc3ccccc23)cs1 (stereo unspecified),8,-4,nt,-1,1,nt,nt,nt,nt,
O=C(CN1CCOCC1)NNC(=O)c1ccc(Cl)cc1,1,-6,-5,-3,-1,nt,nt,nt,nt,
O=C(NCCCN1CCCC1)c1ccc2c(c1)N(Cc1cccc(Cl)c1)C(=O)c1ccccc1S2(=O)=O,-5,-10,nt,1,2,nt,nt,nt,nt,
CCOC1=C2CN(S(=O)(=O)c3ccc(C)cc3)CC[C@@H]2N(S(=O)(=O)c2ccc(C)cc2)[C@H](c2ccccc2)C1,5,2,nt,2,1,nt,nt,nt,nt,
COc1cccc(Nc2nn3c(=O)c4ccccc4nc3s2)c1,19,-8,60*,82*,18,58*,-2,6.1*,47*,
O=c1oc(-c2ccc(O)c(O)c2)cc2cccc(O)c12,7,-19,1,1,4,nt,nt,nt,nt,
CC(=O)Nc1cccc(NC(=O)c2ccccc2Cl)c1,1,0,nt,-2,-1,nt,nt,nt,nt,
Clc1ccc2c(SCC3CO3)c3ccccc3nc2c1 (stereo unspecified),29,31,101*,62*,20,-1,-5,nt,13,
O=C(N/N=C/c1ccc(OC(=O)c2cccs2)cc1)c1cccc(F)c1,64*,-2,95*,43*,68*,77*,-16,-31,28*,DNMT1 confirm=-1;Beacon interf=4
COc1cc(C(=O)Nc2ccc3c(c2)C(=O)c2ccccc2C3=O)cc(OC)c1OC,66*,2,88*,74*,47,42*,-8,0,19,DNMT1 confirm=0;Beacon interf=-1
Cn1c2ccccc2c(=O)c2c(=O)n(C3CCCCCC3)c(C3CCCCC3)nc21,68*,-7,97*,60*,12,18,6,nt,7,DNMT1 confirm=1;Beacon interf=-5
COc1ccc(/C=N/N=C2/NC(=O)C(CC(=O)O)S2)cc1OCc1ccc(Cl)cc1Cl (stereo unspecified),7,17,66*,80*,4,79*,-7,-10,35*,
N#C/C(=C\c1ccc(OCc2ccc(F)cc2)cc1)C(=O)Nc1cccc(C(=O)O)c1,-3,26,93*,92*,31,74*,-4,5,6,
COc1ccc(NC(=O)/C(C#N)=C\c2ccc(OCc3ccc(C(=O)O)cc3)c(OC)c2)cc1,-5,8,75*,89*,76*,62*,-7,-10,5,
COc1ccc(-c2nn(-c3ccccc3)cc2CNC[C@H]2O[C@@H](n3cnc4c(=O)[nH]c(N)nc43)[C@H](O)[C@@H]2O)cc1,-2,8,nt,6,1,nt,nt,nt,nt,
COc1cccc(NC(=O)CSCc2cc(=O)n3nc(C4CC4)sc3n2)c1,2,-2,-4,-2,-2,-17,-15,nt,nt,
CCC(C)Oc1cccc(OCCCCN2C(=O)NC(C)(C)C2=O)c1 (stereo unspecified),3,-11,-6,-2,-1,nt,nt,nt,nt,
NS(=O)(=O)c1ccc(-c2ccc(C=C3C(=O)c4ccccc4C3=O)o2)cc1,0,-4,-11,-2,8,nt,nt,nt,nt,
